From ChEMBL document CHEMBL4219161, “New phenylaniline derivatives as modulators of amyloid protein precursor metabolism” (Bioorg Med Chem, 2018) come the findings set out here.

What all share (format): cell-based
Data set [1] is described as follows: Cytotoxicity against human SH-SY5Y cells after 72 hrs by MTT assay. In a few lines:
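SH-SY5Y cells grown in DMEM with 10% heat-inactivated FBS, 2 mM L-glutamine, non-essential amino acids and penicillin/streptomycin at 37 °C, 5% CO2. Cells were exposed to compounds at 100, 50, 10, 5, 1, 0.5, 0.1 and 0.05 µM, in under 0.1% DMSO, for 72 h. Growth was read by colorimetric MTT; CC50 taken as the concentration causing 50% cell death.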

Data set [2] addresses T1, Amyloid-beta precursor protein (Homo sapiens, UniProt P05067). Nature of the data set: Modulation of human wild-type APP695 expressed in SH-SY5Y cells assessed as inhibition of amyloid beta (1 to 40 residues) production measured after 24 hrs. In a few lines: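 SY5Y-APPwt cells (stable human APP695 clone) were exposed to compound for 24 h. Conditioned medium was spun at 200×g, frozen at −80 °C and assayed by ELISA for Aβ1-40 or Aβ1-42, with samples in duplicate and experiments in triplicate. Values were normalised to untreated control set to 100%. IC50 is the concentration lowering secreted Aβ to 50% of basal; mean of ≥3 independent experiments.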

For data set [3], the target named is T1, Amyloid-beta precursor protein. Nature of the data set: Modulation of human wild-type APP695 expressed in SH-SY5Y cells assessed as increase in CTFalpha level at 3 uM measured after 24 hrs by Western blot analysis relative to chloroquine. Put shortly: (§1)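 SY5Y stably transfected with human APP695 (pcDNA3.1, G418-selected clone SY5Y-APPwt) was plated 24 h before treatment and exposed to compound for 24 h. Lysates were made in Laemmli buffer with protease inhibitors and sonicated. 20 µg protein/lane was run on 16% Tris-Tricine gel and blotted to PVDF. Blots were probed overnight at 4 °C with APP C-terminal (last 17 aa) rabbit antiserum 1:4000 and developed by chemiluminescence. Band area was quantified with H3 reprobe. Result is the fragment level ratio of compound to chloroquine, both at 3 µM; mean of ≥3 independent experiments.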

For data set [4] the target is unchanged. Description: Modulation of human wild-type APP695 expressed in SH-SY5Y cells assessed as increase in AICD level at 3 uM measured after 24 hrs by Western blot analysis relative to chloroquine. Put shortly:
as §1

The target is the same in data set [5]. Description: Modulation of human wild-type APP695 expressed in SH-SY5Y cells assessed as increase in CTFalpha level at 10 uM measured after 24 hrs by Western blot analysis relative to chloroquine. In a few lines: (§2)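 Stable human APP695 SY5Y clone (SY5Y-APPwt) was treated with compound for 24 h and lysed in Laemmli buffer with protease inhibitors. 20 µg protein/lane was separated on 16% Tris-Tricine gel and transferred to PVDF. Blots were probed with rabbit antiserum against the APP C-terminal 17 residues (1:4000, overnight at 4 °C) and read by chemiluminescence with densitometric area-under-curve. H3 was used as reprobe.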

Data set [6] shares this target. Description: Modulation of human wild-type APP695 expressed in SH-SY5Y cells assessed as increase in CTFalpha level at 10 uM measured after 24 hrs by Western blot analysis relative to amodiaquine. In a few lines:
as §2

The target is the same in data set [7]. Nature of the data set: Modulation of human wild-type APP695 expressed in SH-SY5Y cells assessed as increase in CTFalpha level at 3 uM measured after 24 hrs by Western blot analysis relative to amodiaquine. Put shortly: as §2
For data set [8] the target is unchanged. Nature of the data set: Modulation of human wild-type APP695 expressed in SH-SY5Y cells assessed as increase in ACID level at 3 uM measured after 24 hrs by Western blot analysis relative to amodiaquine. Put shortly:
as §2

Data set [9] has the same target. Nature of the data set: Modulation of human wild-type APP695 expressed in SH-SY5Y cells assessed as increase in ACID level at 10 uM measured after 24 hrs by Western blot analysis relative to amodiaquine. In a few lines: as §2

T1 sequence (P05067 whole entry, the tested form may be a part): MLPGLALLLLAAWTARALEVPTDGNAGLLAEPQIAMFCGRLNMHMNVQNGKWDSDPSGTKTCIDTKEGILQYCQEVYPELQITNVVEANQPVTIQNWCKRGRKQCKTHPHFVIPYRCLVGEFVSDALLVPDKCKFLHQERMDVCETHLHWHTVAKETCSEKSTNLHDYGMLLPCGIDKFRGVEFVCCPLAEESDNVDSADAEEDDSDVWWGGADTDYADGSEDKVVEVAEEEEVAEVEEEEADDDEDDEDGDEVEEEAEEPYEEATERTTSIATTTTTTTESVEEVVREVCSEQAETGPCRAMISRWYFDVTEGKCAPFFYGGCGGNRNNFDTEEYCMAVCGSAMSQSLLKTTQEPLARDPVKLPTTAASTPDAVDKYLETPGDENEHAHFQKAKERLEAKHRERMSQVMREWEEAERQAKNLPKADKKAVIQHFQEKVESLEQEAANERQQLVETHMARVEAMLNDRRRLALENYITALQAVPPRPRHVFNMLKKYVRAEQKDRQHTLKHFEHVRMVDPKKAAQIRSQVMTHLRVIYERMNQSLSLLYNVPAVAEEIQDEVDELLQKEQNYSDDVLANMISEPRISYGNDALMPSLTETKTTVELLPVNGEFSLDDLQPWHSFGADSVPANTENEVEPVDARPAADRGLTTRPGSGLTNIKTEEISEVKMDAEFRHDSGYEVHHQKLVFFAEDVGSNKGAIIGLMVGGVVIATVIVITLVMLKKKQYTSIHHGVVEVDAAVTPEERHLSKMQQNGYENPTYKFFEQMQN

For `CN1CCN(Cc2ccccc2Nc2cc(CNCCN3CCCCC3)cc(CNCCN3CCCCC3)c2)CC1`, the cytotoxic concentration (CC50) at 72 h in [1] is > 100 µM. Further, the IC50 in data set [2] was > 10 µM.

`CCN(CC)Cc1cc(NC(=O)CN2CCCCC2)cc(Nc2ccnc3cc(Cl)ccc23)c1` showed a CC50 at 72 h in data set [1] of 4 µM. In addition, the half-maximal inhibitory concentration (IC50) in data set [2] was 1.5 µM. In addition, the fold change (FC) in [3] is 1.6; in [4], 0.9.

`O=C(NCCN1CCCCC1)c1cc(Nc2ccccc2CN2CCCCC2)cc(C(=O)NCCN2CCCCC2)c1`: the CC50 at 72 h in data set [1] is > 100 µM. The 50% inhibitory concentration (IC50) in [2] stood at 4.1 µM. Moreover, the fold change (FC) is 2.8 in data set [3]; 2.3 in data set [4]; 3 in [5]; 3 in data set [6]; 5.6 to 5.75 in data set [7]; 3.2 to 10 in data set [8].

As for `O=C(NCCN1CCCCC1)c1cc(C(=O)NCCN2CCCCC2)cc(-c2ccccc2CN2CCCCC2)c1`, the half-maximal cytotoxic concentration (CC50) at 72 h in [1] was > 100 µM. For the same molecule, the IC50 in data set [2] stood at 6.2 µM. Moreover, the fold change (FC) in data set [3] was found to be 1.4; in data set [4] it was 1.9.

In [1], `Clc1ccc2c(Nc3cc(CN4CCOCC4)cc(NCCN4CCCCC4)c3)ccnc2c1` gave a CC50 at 72 h of 10 µM. Moreover, in data set [2], the IC50 was 2.5 µM. Further, the fold change (FC) in data set [3] and in [4] was 1.2 each time.

On to `CCN(CC)Cc1cc(Nc2ccnc3cc(Cl)ccc23)ccc1O` [AMODIAQUINE], for which the CC50 at 72 h in data set [1] amounted to 10 µM. In addition, the IC50 in [2] amounted to 4 µM. For the same molecule, the fold change (FC) amounted to 0.5 in [3] and 0.4 in data set [4].

The molecule `CCN(CC)Cc1cccc(Nc2ccnc3cc(Cl)ccc23)c1` displayed a CC50 at 72 h in [1] of 12 µM. Further, the IC50 in data set [2] worked out at 4.5 µM. The fold change (FC) was determined as 0.6 in data set [3] and 0.5 in [4].

On to `CN1CCN(Cc2ccccc2-c2cc(C(=O)NCCN3CCCCC3)cc(C(=O)NCCN3CCCCC3)c2)CC1`, for which the cytotoxic concentration (CC50) at 72 h in [1] was > 100 µM. Further, in data set [2], the IC50 is > 10 µM.

For the molecule `CCN(CC)CCCC(C)Nc1ccnc2cc(Cl)ccc12` (stereo not drawn) [CHLOROQUINE], in data set [1], the 50% cytotoxic concentration (CC50) at 72 h was 30 µM. Also, the IC50 in [2] stood at 7 µM. Moreover, the fold change (FC) in data set [3] and in data set [4] was 1 throughout.

Consider `CN1CCN(Cc2ccccc2Nc2cc(C(=O)NCCN3CCCCC3)cc(C(=O)NCCN3CCCCC3)c2)CC1`, for which the half-maximal cytotoxic concentration (CC50) at 72 h in data set [1] is > 100 µM. For the same molecule, the IC50 in [2] was > 10 µM.

As for `CN(C)Cc1ccccc1-c1cc(C(=O)NCCN2CCCCC2)cc(C(=O)NCCN2CCCCC2)c1`, the CC50 at 72 h in data set [1] is > 100 µM. Also, in data set [2], the half-maximal inhibitory concentration (IC50) is > 10 µM.

With `O=C(NCCN1CCCCC1)c1cc(C(=O)NCCN2CCCCC2)cc(-c2ccccc2CN2CCOCC2)c1`, the cytotoxic concentration (CC50) at 72 h in data set [1] was > 100 µM. Further, the half-inhibitory concentration (IC50) in data set [2] was > 10 µM.

For the molecule `CCN(CC)Cc1cc(NCCN2CCCCC2)cc(Nc2ccnc3cc(Cl)ccc23)c1`, the CC50 at 72 h in data set [1] was 15 µM. The half-maximal inhibitory concentration (IC50) in data set [2] amounted to 10 µM. The fold change (FC) in [3] came out at 0.5; in data set [4] it was 0.4.

For the molecule `c1ccc(Nc2cc(CNCCN3CCCCC3)cc(CNCCN3CCCCC3)c2)c(CN2CCCCC2)c1`, in data set [1], the cytotoxic concentration (CC50) at 72 h is > 100 µM. Further, in [2], the concentration for half-maximal inhibition (IC50) was 4.6 µM. For the same molecule, the fold change (FC) in [3] is 2.6; in data set [4] it was 4; in data set [9], 10; in data set [7] it was 5.6 to 5.75; in [8], 3.2 to 10.

As for `CN(C)Cc1ccccc1Nc1cc(C(=O)NCCN2CCCCC2)cc(C(=O)NCCN2CCCCC2)c1`, the cytotoxic concentration (CC50) at 72 h in data set [1] is > 100 µM. Further, the half-inhibitory concentration (IC50) in data set [2] worked out at 8.2 µM. Moreover, the fold change (FC) in [3] stood at 1; in data set [4], 3.

`Oc1c(CN2CCCC2)cc(Nc2ccnc3cc(Cl)ccc23)cc1CN1CCCC1` gave a half-maximal cytotoxic concentration (CC50) at 72 h in [1] of 30 µM. Further, the half-inhibitory concentration (IC50) in [2] worked out at 5.1 µM. In addition, the values for the fold change (FC) in data set [3] and in data set [4] were 0.5 and 0.6, respectively.

As for `CN1CCN(c2cc(Nc3ccnc4cc(Cl)ccc34)cc(N3CCN(C)CC3)c2)CC1`, the CC50 at 72 h in [1] was > 15 µM. Besides, in data set [2], the half-maximal inhibitory concentration (IC50) came to 2.3 µM. The fold change (FC) came to 1.4 in data set [3] and 1.1 in [4].

For `CN1CCN(Cc2ccccc2-c2cc(CNCCN3CCCCC3)cc(CNCCN3CCCCC3)c2)CC1`, the CC50 at 72 h in data set [1] was > 100 µM. Also, the IC50 in [2] was > 10 µM.

As to `c1ccc(-c2cc(CNCCN3CCCCC3)cc(CNCCN3CCCCC3)c2)c(CN2CCOCC2)c1`, the 50% cytotoxic concentration (CC50) at 72 h in [1] was > 100 µM. Also, in data set [2], the IC50 was > 10 µM.

`O=C(CN1CCCCC1)Nc1cc(CN2CCOCC2)cc(Nc2ccnc3cc(Cl)ccc23)c1` had a cytotoxic concentration (CC50) at 72 h in data set [1] of 10 µM. The IC50 in data set [2] stood at 3.1 µM. Also, the fold change (FC) in [3] came out at 0.7; in [4], 0.5.

`O=C(NCCN1CCCCC1)c1cc(Nc2ccccc2CN2CCOCC2)cc(C(=O)NCCN2CCCCC2)c1`: the CC50 at 72 h in data set [1] was > 100 µM. The IC50 in data set [2] is > 10 µM.

With `CN(C)Cc1ccccc1Nc1cc(CNCCN2CCCCC2)cc(CNCCN2CCCCC2)c1`, the half-maximal cytotoxic concentration (CC50) at 72 h in data set [1] is > 100 µM. Also, the IC50 in data set [2] is > 10 µM.

In the case of `c1ccc(Nc2cc(CNCCN3CCCCC3)cc(CNCCN3CCCCC3)c2)c(CN2CCOCC2)c1`, in data set [1], half-maximal cytotoxicity (CC50 at 72 h) was put at 77 µM. In addition, the half-maximal inhibitory concentration (IC50) in data set [2] is 6.6 µM. Moreover, the fold change (FC) in [3] stood at 0.9; in [4] it was 1.3.

With `c1ccc(-c2cc(CNCCN3CCCCC3)cc(CNCCN3CCCCC3)c2)c(CN2CCCCC2)c1`, in data set [1], the CC50 at 72 h was > 100 µM. In data set [2], the half-maximal inhibitory concentration (IC50) is > 10 µM.

`CN(C)CCNCc1cc(NC(=O)CN2CCCCC2)cc(Nc2ccnc3cc(Cl)ccc23)c1`: the cytotoxic concentration (CC50) at 72 h in data set [1] came to 15 µM. Also, the IC50 in [2] is 2 µM. For the same molecule, the fold change (FC) in data set [3] stood at 1.7; in [4] it was 2.3.

Take `CN(C)Cc1ccccc1-c1cc(CNCCN2CCCCC2)cc(CNCCN2CCCCC2)c1`: in data set [1], the cytotoxic concentration (CC50) at 72 h was > 100 µM. Further, the half-maximal inhibitory concentration (IC50) in data set [2] is > 10 µM.

In data set [1], `CN(C)CCN(C)Cc1cc(NC(=O)CN2CCCCC2)cc(Nc2ccnc3cc(Cl)ccc23)c1` came in with a CC50 at 72 h of 4 µM. In addition, the IC50 in data set [2] came out at 1.7 µM. Further, the fold change (FC) in [3] was 2.1; in data set [4], 3.4.
